Results: ChEMBL document CHEMBL3585281, “Antibacterial Labdane Diterpenoids from Vitex vestita” (2015)
In brackets after ≈: the same amount, converted by molar mass.

Assays:
Format in all cases: functional
[1] = tested on: Listeria monocytogenes; assay: Antibacterial activity against Listeria monocytogenes N851 after 18 hrs by agar dilution method; details: N851, 18 h
Outline: (§1)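 Agar-dilution MIC against Gram-positive strains. Compounds in DMSO, geometric dilutions giving final 100−0.75 mg/L in Mueller Hinton agar. Strains grown 18 h at 37 °C in trypticase soy broth, diluted in sterile water, spotted by Steers inoculator (about 1000 UFC/spot). Plates incubated 18 h at 37 °C; DMSO blank; ofloxacin positive control. MIC = lowest concentration with no visible growth.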

[2] = tested on: Streptococcus agalactiae; assay: Antibacterial activity against Streptococcus agalactiae CIP 103227 after 18 hrs by agar dilution method; details: ATCC 13813, 18 h; outline: as §1
[3] = tested on: Enterococcus faecium; assay: Antibacterial activity against Enterococcus faecium N507 after 18 hrs by agar dilution method; details: N507, 18 h; outline: as §1
[4] = tested on: Staphylococcus aureus; assay: Antibacterial activity against Staphylococcus aureus CIP 53156 after 18 hrs by agar dilution method; details: CIP 53156, 18 h; outline: as §1
[5] = tested on: Enterococcus casseliflavus; assay: Antibacterial activity against Enterococcus casseliflavus CIP 103018 after 18 hrs by agar dilution method; details: CIP 103018, 18 h; outline: as §1
[6] = tested on: Enterococcus hirae; assay: Antibacterial activity against Enterococcus hirae CIP 5855 after 18 hrs by agar dilution method; details: CIP 5855, 18 h; outline: as §1
[7] = tested on: Staphylococcus aureus; assay: Antibacterial activity against Staphylococcus aureus ATCC 25923 after 18 hrs by agar dilution method; details: ATCC 25923, 18 h; outline: as §1
[8] = tested on: Enterococcus faecium; assay: Antibacterial activity against Enterococcus faecium N490 after 18 hrs by agar dilution method; details: N490, 18 h; outline: as §1
[9] = tested on: Bacillus cereus; assay: Antibacterial activity against Bacillus cereus N258 after 18 hrs by agar dilution method; details: N258, 18 h; outline: as §1
[10] = tested on: Bacillus cereus; assay: Antibacterial activity against Bacillus cereus CIP 6624 after 18 hrs by agar dilution method; details: CIP 6624, 18 h; outline: as §1
[11] = tested on: Enterococcus faecalis; assay: Antibacterial activity against Enterococcus faecalis N518 after 18 hrs by agar dilution method; details: N518, 18 h; outline: as §1
[12] = tested on: Enterococcus durans; assay: Antibacterial activity against Enterococcus durans CIP 104999 after 18 hrs by agar dilution method; details: CIP 104999, 18 h; outline: as §1
[13] = tested on: Staphylococcus lugdunensis; assay: Antibacterial activity against Staphylococcus lugdunensis ATCC 43809 after 18 hrs by agar dilution method; details: ATCC 43809, 18 h; outline: as §1
[14] = tested on: Staphylococcus haemolyticus; assay: Antibacterial activity against Staphylococcus haemolyticus CIP 8156 after 18 hrs by agar dilution method; details: CIP 8156, 18 h; outline: as §1
[15] = tested on: Staphylococcus aureus; assay: Antibacterial activity against Staphylococcus aureus CRBIP 2121 after 18 hrs by agar dilution method; details: CRBIP 2121, 18 h; outline: as §1
[16] = tested on: Staphylococcus epidermidis; assay: Antibacterial activity against Staphylococcus epidermidis CIP 53124 after 18 hrs by agar dilution method; details: CIP 53124, 18 h; outline: as §1
[17] = tested on: Enterococcus faecalis; assay: Antibacterial activity against Enterococcus faecalis N491 after 18 hrs by agar dilution method; details: N491, 18 h; outline: as §1
[18] = tested on: Bacillus cereus; assay: Antibacterial activity against Bacillus cereus N349 after 18 hrs by agar dilution method; details: N349, 18 h; outline: as §1
[19] = tested on: Enterococcus faecium; assay: Antibacterial activity against Enterococcus faecium N733 after 18 hrs by agar dilution method; details: N733, 18 h; outline: as §1
[20] = tested on: Staphylococcus aureus; assay: Antibacterial activity against Staphylococcus aureus CIP 483 after 18 hrs by agar dilution method; details: CIP 483, 18 h; outline: as §1
[21] = tested on: Bacillus cereus; assay: Antibacterial activity against Bacillus cereus N190 after 18 hrs by agar dilution method; details: N190, 18 h; outline: as §1
[22] = tested on: Mammaliicoccus sciuri; assay: Antibacterial activity against Staphylococcus sciuri N993 after 18 hrs by agar dilution method; details: N993, 18 h; outline: as §1
[23] = tested on: Staphylococcus saprophyticus; assay: Antibacterial activity against Staphylococcus saprophyticus CIP 76125 after 18 hrs by agar dilution method; details: CIP 76125, 18 h; outline: as §1
[24] = tested on: Bacillus spizizenii; assay: Antibacterial activity against Bacillus subtilis ATCC 6633 after 18 hrs by agar dilution method; details: ATCC 6633, 18 h; outline: as §1
[25] = tested on: Listeria innocua; assay: Antibacterial activity against Listeria innocua E044 after 18 hrs by agar dilution method; details: E044, 18 h; outline: as §1
[26] = tested on: Staphylococcus aureus; assay: Antibacterial activity against Staphylococcus aureus ATCC 9144 oxford after 18 hrs by agar dilution method; outline: as §1
[27] = tested on: Enterococcus faecium; assay: Antibacterial activity against Enterococcus faecium N823 after 18 hrs by agar dilution method; details: N823, 18 h; outline: as §1
[28] = tested on: Listeria monocytogenes; assay: Antibacterial activity against Listeria monocytogenes CIP 103575 after 18 hrs by agar dilution method; details: CIP 103575, 18 h; outline: as §1
[29] = tested on: Listeria monocytogenes; assay: Antibacterial activity against Listeria monocytogenes N836 after 18 hrs by agar dilution method; details: N836, 18 h; outline: as §1
[30] = tested on: Staphylococcus aureus; assay: Antibacterial activity against Staphylococcus aureus CIP 53154 after 18 hrs by agar dilution method; details: CIP 53154, 18 h; outline: as §1
[31] = tested on: Enterococcus faecalis; assay: Antibacterial activity against Enterococcus faecalis N520 after 18 hrs by agar dilution method; details: N520, 18 h; outline: as §1
[32] = tested on: Enterococcus avium; assay: Antibacterial activity against Enterococcus avium CIP 104053 after 18 hrs by agar dilution method; details: CIP 104053, 18 h; outline: as §1
[33] = tested on: Staphylococcus saprophyticus; assay: Antibacterial activity against Staphylococcus saprophyticus E260 after 18 hrs by agar dilution method; details: E260, 18 h; outline: as §1
[34] = tested on: Enterococcus gallinarum; assay: Antibacterial activity against Enterococcus gallinarum N492 after 18 hrs by agar dilution method; details: N492, 18 h; outline: as §1
[35] = tested on: Corynebacterium striatum; assay: Antibacterial activity against Corynebacterium striatum N840 after 18 hrs by agar dilution method; details: N840, 18 h; outline: as §1
[36] = tested on: Listeria monocytogenes; assay: Antibacterial activity against Listeria monocytogenes N783 after 18 hrs by agar dilution method; details: N783, 18 h; outline: as §1
[37] = tested on: Staphylococcus intermedius; assay: Antibacterial activity against Staphylococcus intermedius N987 after 18 hrs by agar dilution method; details: N987, 18 h; outline: as §1
[38] = tested on: Enterococcus gallinarum; assay: Antibacterial activity against Enterococcus gallinarum CIP 105985 after 18 hrs by agar dilution method; details: CIP 105985, 18 h; outline: as §1
[39] = tested on: Enterococcus faecalis; assay: Antibacterial activity against Enterococcus faecalis CIP 103214 after 18 hrs by agar dilution method; details: CIP 103214, 18 h; outline: as §1
[40] = tested on: Enterococcus gallinarum; assay: Antibacterial activity against Enterococcus gallinarum N489 after 18 hrs by agar dilution method; details: N489, 18 h; outline: as §1
[41] = tested on: Enterococcus casseliflavus; assay: Antibacterial activity against Enterococcus casseliflavus N487 after 18 hrs by agar dilution method; details: N487, 18 h; outline: as §1
[42] = tested on: Staphylococcus aureus; assay: Antibacterial activity against Staphylococcus aureus CIP 7625 after 18 hrs by agar dilution method; details: CIP 7625, 18 h; outline: as §1
[43] = tested on: Enterococcus faecium; assay: Antibacterial activity against Enterococcus faecium CIP 107387 after 18 hrs by agar dilution method; details: CIP 107387, 18 h; outline: as §1
[44] = tested on: Staphylococcus aureus; assay: Antibacterial activity against Staphylococcus aureus CIP 5710 after 18 hrs by agar dilution method; details: CIP 5710, 18 h; outline: as §1
[45] = tested on: Enterococcus faecium; assay: Antibacterial activity against Enterococcus faecium CIP 103014 after 18 hrs by agar dilution method; details: CIP 103014, 18 h; outline: as §1
[46] = tested on: Enterococcus faecalis; assay: Antibacterial activity against Enterococcus faecalis CIP 104676 after 18 hrs by agar dilution method; details: CIP 104676, 18 h; outline: as §1

SMILES: CC1(C)S[C@@H]2[C@H](NC(=O)[C@H](N)c3ccc(O)cc3)C(=O)N2[C@H]1C(=O)O [AMOXICILLIN]
- MIC [1]: 0.7 µM (≈ 0.256 µg/mL)
- MIC [2]: ≤ 0.2 µM
- MIC [3]: 350 µM (≈ 128 µg/mL)
- MIC [4]: ≤ 0.2 µM
- MIC [5]: 0.7 µM (≈ 0.256 µg/mL)
- MIC [6]: 1.4 µM (≈ 0.512 µg/mL)
- MIC [7]: 0.3 µM (≈ 0.11 µg/mL)
- MIC [8]: 22 µM (≈ 8.04 µg/mL)
- MIC [9]: 11 µM (≈ 4.02 µg/mL)
- MIC [10]: 11 µM (≈ 4.02 µg/mL)
- MIC [11]: 0.7 µM (≈ 0.256 µg/mL)
- MIC [12]: 1.4 µM (≈ 0.512 µg/mL)
- MIC [13]: 0.7 µM (≈ 0.256 µg/mL)
- MIC [14]: ≤ 0.2 µM
- MIC [15]: 175 µM (≈ 63.9 µg/mL)
- MIC [16]: ≤ 0.2 µM
- MIC [17]: 0.7 µM (≈ 0.256 µg/mL)
- MIC [18]: 11 µM (≈ 4.02 µg/mL)
- MIC [19]: > 350 µM
- MIC [20]: 0.3 µM (≈ 0.11 µg/mL)
- MIC [21]: 44 µM (≈ 16.1 µg/mL)
- MIC [22]: 0.7 µM (≈ 0.256 µg/mL)
- MIC [23]: 0.7 µM (≈ 0.256 µg/mL)
- MIC [24]: ≤ 0.2 µM
- MIC [25]: 0.7 µM (≈ 0.256 µg/mL)
- MIC [26]: ≤ 0.2 µM
- MIC [27]: 350 µM (≈ 128 µg/mL)
- MIC [28]: 0.7 µM (≈ 0.256 µg/mL)
- MIC [29]: 0.7 µM (≈ 0.256 µg/mL)
- MIC [30]: 0.3 µM (≈ 0.11 µg/mL)
- MIC [31]: 3 µM (≈ 1.1 µg/mL)
- MIC [32]: 0.7 µM (≈ 0.256 µg/mL)
- MIC [33]: 0.7 µM (≈ 0.256 µg/mL)
- MIC [34]: 0.7 µM (≈ 0.256 µg/mL)
- MIC [35]: 350 µM (≈ 128 µg/mL)
- MIC [36]: 0.7 µM (≈ 0.256 µg/mL)
- MIC [37]: 88 µM (≈ 32.2 µg/mL)
- MIC [38]: 1.4 µM (≈ 0.512 µg/mL)
- MIC [39]: 1.4 µM (≈ 0.512 µg/mL)
- MIC [40]: 0.7 µM (≈ 0.256 µg/mL)
- MIC [41]: 0.7 µM (≈ 0.256 µg/mL)
- MIC [42]: 0.3 µM (≈ 0.11 µg/mL)
- MIC [43]: 175 µM (≈ 63.9 µg/mL)
- MIC [44]: 0.7 µM (≈ 0.256 µg/mL)
- MIC [45]: 0.7 µM (≈ 0.256 µg/mL)
- MIC [46]: 1.4 µM (≈ 0.512 µg/mL)
